Experimental findings from ChEMBL document CHEMBL3124924, “Bifunctional ethyl 2-amino-4-methylthiazole-5-carboxylate derivatives: synthesis and in vitro biological evaluation as antimicrobial and anticancer agents” (2014) are described below.

Type in all cases: functional
The subject of one experiment is NCI-H522. The experiment is described as follows: Cytotoxicity against human NCI-H522 cells assessed as growth inhibition at 10 uM after 48 hrs by SRB assay. The note with it: NCI-H522, 48 h, read-out: GI. Put shortly:
(§1)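 NCI-60 one-dose primary screen run by the NCI Drug Evaluation Branch across the full 60-line panel. Single high-dose treatment with 48 h continuous drug exposure. Cell growth estimated by sulforhodamine B protein staining. Results given as percent growth of treated cells and expressed as percentage growth inhibition.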

The subject of the next experiment is SN12C. The experiment is described as follows: Cytotoxicity against human SN12C cells assessed as growth inhibition at 10 uM after 48 hrs by SRB assay. The note with it: read-out: GI. Put shortly:
as §1

For another experiment, the system named is HT-29. The experiment is described as follows: Cytotoxicity against human HT-29 cells assessed as growth inhibition at 10 uM after 48 hrs by SRB assay. The conditions noted are these: HT-29, 48 h, read-out: GI. Put shortly:
as §1

The next experiment deals with MDA-MB-468. The experiment is described as follows: Cytotoxicity against human MDA-MB-468 cells assessed as growth inhibition at 10 uM after 48 hrs by SRB assay. The conditions noted are these: MDA-MB-468, 48 h, read-out: GI. Put shortly: as §1
In experiment [1] the test system is Candida albicans. The experiment is described as follows: Antifungal activity against Candida albicans ATCC 10231 assessed as growth inhibition after 48 hrs by two-fold serial dilution assay. The conditions noted are these: ATCC 10231, 48 h. Put shortly:
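Twofold serial broth dilution run on compounds giving inhibition zones of 13 mm or more. Organisms pre-grown in suitable broth at 37 °C, 24 h for bacteria and 48 h for fungi. Dilution series 200, 100, 50, 25, 12.5, 6.25. Each 5 mL tube inoculated with 0.1 mL and incubated 37 °C for 48 h. Tubes scored for presence or absence of growth.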

Another experiment relates to SNB-75. The experiment is described as follows: Cytotoxicity against human SNB75 cells assessed as growth inhibition at 10 uM after 48 hrs by SRB assay. The conditions noted are these: SNB-75, 48 h, read-out: GI. Put shortly: as §1
Experiment [2] has as its system Candida albicans. Kind of experiment: Fungicidal activity against Candida albicans ATCC 10231 after 18 hrs. The note with it: ATCC 10231, 18 h. The procedure, abridged: (§2)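 Continuation of the broth-dilution MIC test. A loopful from each tube without visible growth spread on a quarter of a Mueller-Hinton agar plate and incubated 18 h. Lowest concentration giving no growth on subculture taken as the MBC.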

Another experiment deals with Bacillus spizizenii. Kind of experiment: Bactericidal activity against Bacillus subtilis ATCC 6633 after 18 hrs. The conditions noted are these: ATCC 6633, 18 h. Put shortly: as §2
The next experiment deals with SK-MEL-5. Kind of experiment: Cytotoxicity against human SK-MEL-5 cells assessed as growth inhibition at 10 uM after 48 hrs by SRB assay. The conditions noted are these: SK-MEL-5, 48 h, read-out: GI. Put shortly:
as §1

The test system of a further experiment is NCI-H226. The experiment is described as follows: Cytotoxicity against human NCI-H226 cells assessed as growth inhibition at 10 uM after 48 hrs by SRB assay. The note with it: NCI-H226, 48 h, read-out: GI. The procedure, abridged:
as §1

A further experiment concerns SK-MEL-2. Kind of experiment: Cytotoxicity against human SK-MEL-2 cells assessed as growth inhibition at 10 uM after 48 hrs by SRB assay. The note with it: SK-MEL-2, 48 h, read-out: GI. The procedure, abridged:
as §1

A further experiment has as its system Escherichia coli. The experiment is described as follows: Antibacterial activity against Escherichia coli ATCC 25922 assessed as growth inhibition at 1 mg/mL after 24 hrs by agar-cup diffusion method. The conditions noted are these: ATCC 25922, 24 h, read-out: DIZ. The procedure, abridged: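 Agar-cup diffusion: 1 mL of 6 h broth culture seeded per 100 mL molten sterile agar at 45 °C and poured into plates. 8 mm cups cut, each filled with 0.1 mL of 1 mg/mL test solution. Incubated 37 °C for 24 h, 48 h for C. albicans. DMSO control per organism. Inhibition zone diameter in mm, mean of three measurements.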

In another experiment the test system is SW-620. Kind of experiment: Cytotoxicity against human SW620 cells assessed as growth inhibition at 10 uM after 48 hrs by SRB assay. The note with it: SW-620, 48 h, read-out: GI. The procedure, abridged: as §1
For another experiment, the system named is HCT-116. Kind of experiment: Cytotoxicity against human HCT116 cells assessed as growth inhibition at 10 uM after 48 hrs by SRB assay. The conditions noted are these: HCT-116, 48 h, read-out: GI. The procedure, abridged:
as §1

Values after ≈ are worked out from the molar mass of the structure shown.

On to `CCOC(=O)c1sc(NC(=O)Nc2ccccc2)nc1C`, for which the inhibition of growth at 10 µM in the experiment with NCI-H522 turned out to be 2.64%; with SN12C, 4.19%; with HT-29 it was 24.1%; in the experiment with MDA-MB-468 it was 18.4%; in the experiment on SNB-75, 47.2%; in the experiment with SK-MEL-5, 4.58%. Also, the inhibition of growth at 10 µM was 11.3% in the experiment on NCI-H226, 77.6% with SK-MEL-2, 2.85% in the experiment with SW-620 and 16.3% with HCT-116. Moreover, the MIC in the experiment on Candida albicans [1] amounted to 25 µg/mL (≈ 81.9 µM). The compound also had an MFC with Candida albicans [2] of 25 µg/mL (≈ 81.9 µM). In the experiment on Bacillus spizizenii, this compound displayed a minimum bactericidal concentration (MBC) of 50 µg/mL (≈ 164 µM). The zone of inhibition at 1000 µg/mL in the experiment with Escherichia coli was over 13 mm.
As for `Cc1nc(N)sc1C(=O)Nc1ccc(F)cc1`, the inhibition of growth at 10 µM was 9.55% with NCI-H522; 3.01% in the experiment on SN12C; under 10% with HT-29; 9.63% in the experiment on MDA-MB-468; 5.4% in the experiment with SNB-75; 6.65% with SK-MEL-5. For the same compound, the inhibition of growth at 10 µM with NCI-H226 was 5.62%; in the experiment on SK-MEL-2 it was 67.3%; in the experiment with SW-620, under 10%; in the experiment with HCT-116, under 10%. Further, the MIC in the experiment with Candida albicans [1] is 100 µg/mL (≈ 398 µM). This compound also came in with an MFC in the experiment on Candida albicans [2] of 100 µg/mL (≈ 398 µM). The compound further displayed an MBC in the experiment with Bacillus spizizenii of 50 µg/mL (≈ 199 µM). Also, the zone of inhibition at 1000 µg/mL in the experiment with Escherichia coli was over 13 mm.
As to `CCOC(=O)c1sc(NS(=O)(=O)c2ccccc2)nc1C`, the inhibition of growth at 10 µM in the experiment with NCI-H522 was under 10%; in the experiment on SN12C it was under 10%; in the experiment with HT-29, under 10%; in the experiment with MDA-MB-468, under 10%; in the experiment on SNB-75 it was 3.91%; in the experiment with SK-MEL-5, under 10%. For the same compound, the inhibition of growth at 10 µM in the experiment with NCI-H226 is under 10%; in the experiment on SK-MEL-2, 97.5%; in the experiment with SW-620 it was under 10%; in the experiment on HCT-116 it was 43.1%. In the experiment with Bacillus spizizenii, this compound displayed a minimum bactericidal concentration (MBC) of 100 µg/mL (≈ 306 µM). Moreover, in the experiment on Escherichia coli, the zone of inhibition at 1000 µg/mL is over 13 mm.
With `Cc1nc(NC(=O)NC2CCCCC2)sc1C(=O)NN`, the inhibition of growth at 10 µM in the experiment on NCI-H522 is 99.5%; in the experiment on SN12C, under 10%; in the experiment with HT-29 it was 5.51%; in the experiment with MDA-MB-468, 3.73%; in the experiment on SNB-75 it was under 10%; in the experiment on SK-MEL-5, under 10%. Further, the inhibition of growth at 10 µM with NCI-H226 is under 10%; in the experiment on SK-MEL-2 it was 29.3%; in the experiment with SW-620, under 10%; in the experiment on HCT-116 it was 16.3%. In addition, the MIC in the experiment with Candida albicans [1] worked out at 50 µg/mL (≈ 168 µM). The compound also showed an MFC against Candida albicans [2] of 100 µg/mL (≈ 336 µM). This compound also showed an MBC against Bacillus spizizenii of 100 µg/mL (≈ 336 µM). In the experiment on Escherichia coli, the zone of inhibition at 1000 µg/mL was over 13 mm.
For the compound `Cc1nc(NC(=S)Nc2ccc(F)cc2)sc1C(=O)NN`, the inhibition of growth at 10 µM with NCI-H522 is under 10%; with SN12C it was 2.43%; in the experiment on HT-29, under 10%; with MDA-MB-468 it was 5.5%; with SNB-75, 7.19%; with SK-MEL-5 it was 5.01%. Moreover, the inhibition of growth at 10 µM in the experiment on NCI-H226 came out at 5.35%; in the experiment with SK-MEL-2 it was 30%; in the experiment with SW-620, 6.48%; in the experiment on HCT-116, 7.87%. Further, in the experiment on Candida albicans [1], the MIC turned out to be 12.5 µg/mL (≈ 38.4 µM). The same compound had an MFC in the experiment on Candida albicans [2] of 12.5 µg/mL (≈ 38.4 µM). The compound also gave an MBC with Bacillus spizizenii of 12.5 µg/mL (≈ 38.4 µM). Moreover, the zone of inhibition at 1000 µg/mL in the experiment on Escherichia coli is over 13 mm.
For the compound `CCOC(=O)c1sc(NC(=O)c2cc(OC)c(OC)c(OC)c2)nc1C`, the inhibition of growth at 10 µM is 32.6% in the experiment on NCI-H522; 7.38% with SN12C; under 10% with HT-29; 8.82% in the experiment on MDA-MB-468; 2.51% with SNB-75; 5.59% in the experiment on SK-MEL-5. Further, the inhibition of growth at 10 µM in the experiment with NCI-H226 is 12%; in the experiment on SK-MEL-2 it was 69.1%; with SW-620, under 10%; with HCT-116, 4.01%. Besides, the minimum bactericidal concentration (MBC) against Bacillus spizizenii turned out to be 50 µg/mL (≈ 131 µM). Besides, in the experiment on Escherichia coli, the zone of inhibition at 1000 µg/mL was over 13 mm.
As for `Cc1nc(NC(=O)Nc2ccccc2)sc1C(=O)NN`, the inhibition of growth at 10 µM is 63.4% with NCI-H522; under 10% with SN12C; under 10% in the experiment with HT-29; under 10% with MDA-MB-468; under 10% in the experiment on SNB-75; 2.35% in the experiment with SK-MEL-5. Further, the inhibition of growth at 10 µM was 2.53% with NCI-H226, 37.8% in the experiment on SK-MEL-2, under 10% in the experiment with SW-620 and 10.5% in the experiment with HCT-116. The minimal inhibitory concentration (MIC) in the experiment on Candida albicans [1] came out at 25 µg/mL (≈ 85.8 µM). The same compound displayed an MFC in the experiment on Candida albicans [2] of 25 µg/mL (≈ 85.8 µM). For the same compound, the minimum bactericidal concentration (MBC) against Bacillus spizizenii is 25 µg/mL (≈ 85.8 µM). Moreover, the zone of inhibition at 1000 µg/mL with Escherichia coli was over 13 mm.
On to `CCOC(=O)c1sc(NC(=O)NC2CCCCC2)nc1C`, for which the inhibition of growth at 10 µM with NCI-H522 is under 10%; with SN12C, 5.62%; in the experiment on HT-29, 15.5%; in the experiment with MDA-MB-468, under 10%; in the experiment with SNB-75, under 10%; in the experiment on SK-MEL-5, 8.95%. Also, the inhibition of growth at 10 µM in the experiment with NCI-H226 is 9.89%; in the experiment with SK-MEL-2, 64.1%; with SW-620, 7.5%; with HCT-116, 14.2%. In the experiment with Bacillus spizizenii, this compound displayed a minimal bactericidal concentration (MBC) of 100 µg/mL (≈ 321 µM). For the same compound, in the experiment on Escherichia coli, the zone of inhibition at 1000 µg/mL was over 13 mm.
